# Source: PubChem (several laboratories)
# Only some compounds are listed: those with a hit (about 2.9% of all), similar ones and a draw of the others.
# MC4R barr agon – MC4R agonists recruiting beta-arrestin, primary screen, cell-based, luminescence, agonist arm of biased-ligand search. 360,000 tested, 0.98% active. activation, % at 8.9 µM. U2OS MC4R beta-arrestin complementation; percent of melanotan II response, DMSO zero. Melanocortin receptor 4 (Homo sapiens), P32245;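 active = activation above a per-plate cutoff, the mean activation of sample wells on that plate plus 3 SD, cut at about 8% in these data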
# Target sequence (P32245 whole entry, looked up): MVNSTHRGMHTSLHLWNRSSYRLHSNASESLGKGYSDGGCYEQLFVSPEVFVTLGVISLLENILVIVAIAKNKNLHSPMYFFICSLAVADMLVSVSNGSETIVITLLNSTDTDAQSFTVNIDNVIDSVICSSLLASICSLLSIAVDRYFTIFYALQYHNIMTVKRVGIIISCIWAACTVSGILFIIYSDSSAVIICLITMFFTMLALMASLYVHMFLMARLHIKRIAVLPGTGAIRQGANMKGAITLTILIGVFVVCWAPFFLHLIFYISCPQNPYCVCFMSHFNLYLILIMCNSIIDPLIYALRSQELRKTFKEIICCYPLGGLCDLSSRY
# GalR3 antag – GalR3 antagonists in HEK293 cells, primary screen, cell-based, fluorescence readout; Galanin receptor type 3 (Homo sapiens), O60755; HEK293 GalR3-CNG cAMP membrane potential fluorescence; galR3 body fused to GalR1 C-terminus; inhibition, % at 3 µM; 360,000 tested, 0.44% active; AID 651719, 2012;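 active = inhibition above the screen-wide average plus 3 SD, cut at about 13% in these data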;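 also: forskolin and galanin both at EC90 stimulate the cells; cAMP rise reported by CNG channel membrane potential dye signal; 0% = forskolin plus galanin with DMSO and 100% = forskolin alone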
# Target sequence (O60755 1-299 limits assumed): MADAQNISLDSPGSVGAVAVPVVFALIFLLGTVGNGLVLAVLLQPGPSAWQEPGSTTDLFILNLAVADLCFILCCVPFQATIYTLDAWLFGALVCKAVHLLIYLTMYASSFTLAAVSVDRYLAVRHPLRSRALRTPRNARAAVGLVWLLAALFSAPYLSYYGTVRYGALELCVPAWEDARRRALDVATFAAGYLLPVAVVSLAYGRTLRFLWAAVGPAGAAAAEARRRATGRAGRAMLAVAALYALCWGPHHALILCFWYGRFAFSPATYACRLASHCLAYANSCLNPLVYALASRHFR
# Efflux pump mplx – inhibitors of Candida efflux pumps in yeast, primary screen, S. cerevisiae, Nile Red, multiplex; S. cerevisiae Candida pump triplex; inhibition, % at 10 µM; 330,000 tested, 0.44% active; AID 485275, 2010;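 active = plate passing quality check with inhibition over a set limit, or well fluorescence over plate mean plus 4 SD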;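 also: Nile Red retained in pooled yeast measured as flow cytometry median fluorescence; 0% = buffer negative control and 100% = Enniatin B positive control; higher means more Nile Red kept so more efflux inhibition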
# MC4R antagonist – MC4R antagonists of cAMP signaling, primary screen, cell-based, TR-FRET, antagonist arm of biased-ligand search. MC4R-expressing cells, MTII-stimulated cAMP, LANCE TR-FRET. Melanocortin receptor 4 (Homo sapiens), P32245. 360,000 tested, 0.48% active. inhibition, % at 6.5 µM. AID 540295, 2011;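 active = inhibition above its plate's cutoff, the mean of tested wells on that plate plus 3 SD, cut at about 29% in these data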;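 also: 0% = Melanotan II alone and 100% = Melanotan II plus saturating MCL0020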
#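 System: U2OS cells stably expressing human melanocortin 4 receptor (MC4R). Reagent: Melanotan II challenge after compound preincubation. Doses: 6.5 µM. Times: 30-min compound, 1-h challenge, 1-h detection, room temperature. Measured by: TR-FRET with Eu-cAMP and labeled anti-cAMP, 671 nm. Replicates: singlicate.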
# Calb FLC – C. albicans growth inhibition with fluconazole, primary screen, CaCi-2 strain, Alamar Blue fluorescence; C. albicans CaCi-2 + fluconazole, 48 h; growth inhibition, % (no concentration beside the values); 300,000 tested, 0.57% active; AID 1979, 2009;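 active = growth inhibition above about 58% in most replicates, limit read from the data, passing the limit was not always enough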;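 also: all wells also contain fluconazole at 8 µg/ml as a sub-toxic cotreatment; 0% = median of DMSO wells and 100% = median of geldanamycin control wells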
# TAG inh – inhibitors of triacylglycerol accumulation, primary screen, cell-based, uHTS, fluorescence, H9c2; AID 651582, 2012; 230,000 tested, 0.66% active; H9c2 cells, Nile Red lipid (TAG) fluorescence; cells loaded with 200 µM oleic acid; inhibition, % at 12.5 µM;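 active = pattern-corrected inhibition of lipid staining of at least 50% with the nuclear-stain viability signal not falling by more than 50%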;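 also: 0% = DMSO wells and 100% = triacsin C control wells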
# GalR3 conf – GalR3 antagonist hit confirmation, cell-based, fluorescence, triplicate. shares compounds with GalR3 antag. HEK293 GalR3 CNG cAMP biosensor, membrane potential fluorescence; galR3 fused to GalR1 carboxy tail; challenged with forskolin and galanin at EC90. inhibition, % at 3 µM. 1,600 tested, 59% active;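 active = inhibition above the primary screen's cutoff, the mean inhibition of all screened compounds plus 3 SD, cut at about 13% in these data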;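 also: 0% = forskolin plus galanin and 100% = forskolin alone with DMSO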
# CNG parental – nonspecific cAMP agonists in parental HEK-CNG cells, counter-screen for GalR3 antagonist project, cell-based, fluorescence, high throughput. shares compounds with GalR3 antag. HEK293-CNG parental cells, cAMP membrane potential fluorescence; normalised: DMSO wells 0%, forskolin wells 100%. activation, % at 3 µM. 1,600 tested, 10% active; in the data active = activation above about 1.3%
# An asterisk follows results filed as active; ? = inconclusive; nt = no result shown.
SMILES,MC4R barr agon,GalR3 antag,Efflux pump mplx,MC4R antagonist,Calb FLC,TAG inh,GalR3 conf,CNG parental
CN(C)c1ccc(/C=N/NC(=O)CN(c2ccccc2Cl)S(C)(=O)=O)cc1Br,5,14*,0,14,-6,12,18*,1
COc1ccc(OC)c(S(=O)(=O)N2CCCCC2C(=O)N2CCN(c3ccccn3)CC2)c1 (stereo not given),-4,14*,1,11,24,nt,4,0
CCN1CCN(S(=O)(=O)c2cc(OCC(=O)NC3CCCCC3)c(C)cc2Cl)CC1,2,25*,0,2,-3,10,55*,0
COc1ccc(CNC(=O)[C@@H](C)NC(=O)[C@@H]2Cc3ccccc3CN2)cc1,-1,20*,0,5,-1,nt,-2,0
CCCc1cc(=O)n2nc(N3CCC(C(=O)N4CCN(c5ccc(OC)cc5)CC4)CC3)sc2n1,-2,14*,0,-4,-22,nt,104*,0
COc1ccc(/C=C2\SC(=S)N(CCC(=O)NCCc3ccc(O)cc3)C2=O)cc1,-1,5,0,10,4,nt,nt,nt
O=C(COC(=O)CSc1ccc2ccccc2c1)NC1CC1,0,-4,0,3,-13,nt,nt,nt
Nc1[nH]c(C(=O)c2ccccc2)c(-c2cccnc2)c1C(=O)c1ccccc1,nt,-6,nt,nt,nt,nt,nt,nt
O=C(Nc1cc(Cl)ccc1O)C1CC(c2c(F)cccc2Cl)=NO1 (stereo not given),0,-1,0,14,52,nt,nt,nt
CCCOc1ccc(Cl)cc1CN1CCOCC1,-1,3,0,0,5,1,nt,nt
O=C(CN1C(=O)CCSc2ccccc21)Nc1ccc2c(c1)OCCO2,-2,-6,0,3,-22,nt,nt,nt
CCOC(=O)Cn1nnnc1C(C(C)C)N(Cc1cccs1)Cc1cc2cc(C)ccc2[nH]c1=O (stereo not given),0,37*,0,3,7,-5,28*,1
CCCCCCCCCn1ccc(=N)cc1,-2,96*,0,16,70,21,110*,0
COc1cc(/C=N/NC(=S)N/N=C/c2cc(OC)c(OC)c(OC)c2)cc(OC)c1OC,2,20*,-2,-7,-8,nt,16*,0
Brc1ccc(OCCCN2CCOCC2)cc1,-1,16*,0,-4,7,-1,0,0
Cc1sc2ncnc(NC3CCN(Cc4ccccc4)CC3)c2c1C,-1,83*,0,18,34,-46,102*,1.2*
Cc1cc(C)nc(SCC(=O)Nc2ccnc3ccccc23)n1,-4,55*,0,6,10,-42,121*,0
CCC(c1ccccc1)c1nnc(NC(=O)c2ccco2)s1 (stereo not given),1,-4,0,6,-3,1,nt,nt
CN(Cc1ccc(OC(F)F)cc1)C(=O)c1ccc2c(=O)n3c(nc2c1)CCC3,-1,-6,0,8,-4,22,nt,nt
CCCCC(=O)N(C)c1c(CC)nc2c(OCCOc3ccccc3)cccn12,1,-8,nt,-2,nt,-8,nt,nt
COc1ccc(/C=N/NC(=O)c2ccco2)cc1Cn1nc(C)cc1C,-2,1,0,12,-6,nt,nt,nt
CN(CCc1ccccc1)C(c1cc2ccccc2o1)c1nnnn1C(C)(C)C (stereo not given),nt,-9,nt,nt,nt,nt,nt,nt
O=C(NC1CCCCC1)OC[C@@H]1CSCCS(=O)(=O)N1,nt,-4,nt,nt,nt,nt,nt,nt
COCCOC(=O)c1c(NC(=O)CN2c3ccccc3CC2C)sc(C(N)=O)c1C (stereo not given),0,17*,0,7,1,-5,10,1
C#CC(C)OC(=O)C(C)NC(=O)c1ccccc1 (stereo not given),0,nt,0,8,18,11,14*,0
SMILES,MC4R barr agon,GalR3 antag,Efflux pump mplx,MC4R antagonist,Calb FLC,TAG inh,GalR3 conf,CNG parental
CC(=O)c1cccc(NS(=O)(=O)c2ccc(NC(=O)N3CCCCC3)cc2)c1,1,83*,0,9,-2,-35,97*,0
CC(C)n1cnc2c(N(C)c3cccc(Cl)c3)nc(N(CCO)CCO)nc21,-1,nt,0,1,1,13,10,0
CC1CC(=O)NN=C1c1ccc(N)c([N+](=O)[O-])c1 (stereo not given),-2,64*,0,-15,1,7,73*,0
O=[N+]([O-])c1c(Nc2ccc(O)cc2)cc(Cl)c2nonc12,-7,58*,0,-43,87*,nt,51*,0
CCN(CC)C1Oc2cc3c(cc2C(c2cc(OC)c(OC)c(OC)c2)C1C)OCO3 (stereo not given),1,6,nt,-44,nt,32,nt,nt
NS(=O)(=O)c1ccc(CCNc2ncnc3sccc23)cc1,-1,4,0,0,-4,-74,nt,nt
CCOC(=O)C1(C)CCCCCN1C(=O)c1csnn1 (stereo not given),0,-2,nt,1,nt,11,nt,nt
CCCCCCCCCCOC(=O)C[N+](C)(C)C/C=C(/C)Cl,2,-1,1,5,-37,nt,nt,nt
O=C(Cc1ccccc1)NNc1ccc2ccccc2c1,-3,-6,0,2,?,10,nt,nt
CCn1cc(C(=O)NC2CCCc3c2cnn3-c2cccc(C)c2C)cn1 (stereo not given),-2,97*,0,0,0,-9,114*,0
Cc1cc(C(=O)COc2cccnc2[N+](=O)[O-])c(C)n1Cc1cccs1,-3,1,0,-3,-4,-16,nt,nt
O=C(COC(=O)c1ccccc1)Nc1ccc(Cl)cn1,1,7,0,2,-35,4,nt,nt
Cc1cc(Br)c2nc(-c3ccc(Cl)cc3)c(Cc3cccc(Cl)c3)n2c1,nt,-4,nt,nt,nt,nt,nt,nt
Clc1cccc(C[n+]2cc(-c3ccccc3)n3c2CCC3)c1,0,3,0,18,-2,-21,nt,nt
